Test [1] has as its target zfα5(huW1-4)β1-1 blade swap integrin (human | zebrafish) (UniProt P08648). The test is described as follows: ELISA.
Test [2] deals with zfα5β1-1(D225A) (zebrafish). In words: ELISA.
Test [3] concerns the target zfα5(SWAA)β1-1 loop swap integrin (D3-A3 loop RGRK to SWAA) (zebrafish). In words: ELISA.
Test [4] has as its target zfα5β1-1(Y204A) (zebrafish). The test is described as follows: ELISA.
For test [5], the target named is zebrafish α5β1-1-Fc recombinant soluble integrin (zebrafish). The test is described as follows: ELISA.
Test [6] concerns the target zfα5β1-1(L206A) (zebrafish). The test is described as follows: ELISA.
For test [7], the target named is triple loop swap zfα5β1-1 integrin (KEDTPH to EKEPL, RGRK to SWAA and RKEIRF to ASSIY) (zebrafish). The test is described as follows: ELISA.
The target in test [8] is zfα5(EPEK)β1-1 loop swap integrin (B2-C2 loop KEDTPH to EKEPL) (zebrafish). In words: ELISA.
For test [9], the target named is zfα5(ASSIY)β1-1 loop swap integrin (D4-A4 loop RKEIRF to ASSIY) (zebrafish). In words: ELISA.
Test [10] concerns zfα5β1-1, zfα5β1-2 and zfα5huβ1. The test is described as follows: inhibition of 70K binding to zebrafish α5 integrins. Conditions: specificity control / antagonist test; 1 mM Mn2+. The procedure, abridged: (§1)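 Receptors were Fc-fused α5β1 headpiece integrins expressed transiently in CHO-L761h cells and captured from supernatant on goat anti-human Fc. Binding of the biotinylated fibronectin fragment (2–3 nM) was run with 1 mM Mn2+ at room temperature. Peptide inhibitor was tested at 0.1–100 μg/ml and small-molecule inhibitor at 0.1–300 nM, both serially diluted. BSA-well background was subtracted; four replicate wells; at least three experiments.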

Test [11] concerns huα5β1-1, huα5β1-2 and huα5huβ1. In words: inhibition of 50K binding to human α5 integrins. Further details: species or system human α5 / zebrafish or human β1. The conditions noted are these: 1 mM Mn2+. Summed up: as §1
For a further test, the system named is α5β1. Conditions: cited from earlier work; for affinity for α5β1: phage display peptides.
Test [12] deals with huα5β1-1. The test is described as follows: inhibition of 50K binding to huα5β1-1. Set-up: species or system human α5 / zebrafish β1-1. Conditions: control experiments.
The target in another test is Triple swap (Danio rerio, UniProt A0ACM8Q6M2+Q3YAA1, K151E/E152K/D153E/DEL154/H156L/R184S/G185W/R186A/K187A/R250A/K251S/E252S/DEL254/F255Y/S520N). The test is described as follows: Solid-phase inhibition of biotinylated 70K zebrafish fibronectin-1 fragment. The test is classed as biochemical. The conditions noted are these: read-out: Apparent KI values (nM), JSM6427, 70K; SD, n = 3. Summed up:
(§2)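 Fc-fused soluble integrin (full α5 ectodomain plus β1 headpiece: PSI, hybrid, βI) from CHO-L761h supernatants 6 days after transient co-transfection, captured on anti-human Fc. Biotinylated fibronectin fragment (E. coli-made human 3Fn6-10 or FLAG-purified zebrafish 70K from 293-EBNA cells) at 2–3 nM, 1 mM Mn2+, room temperature. Inhibitor 0.1–300 nM, serially diluted. Four replicate wells, BSA background subtracted. Curves fitted by simulated annealing. KI = IC50/(1+[ligand]/KD).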

For the next test, the target named is zfα5(SGAA)β1-1 (Danio rerio, UniProt A0ACM8Q6M2+Q3YAA1, R184S/R186A/K187A/S520N). The test is classed as biochemical. The conditions noted are these: read-out: apparent KI values for JSM6427 (Figure 6 legend); SD, n = 3. Summed up:
as §2

Test [13] has as its target huα5β1-1 (UniProt P08648+Q3YAA1). The test is described as follows: Solid-phase inhibition of biotinylated 50K human fibronectin fragment. The test is classed as biochemical. The conditions noted are these: read-out: Apparent KI values (nM), JSM6427, 50K; SD, n = 3. Summed up: as §2
Test [14] has as its target T1, zfα5(SWAA)β1-1 (Danio rerio, UniProt A0ACM8Q6M2+Q3YAA1, R184S/G185W/R186A/K187A/S520N). The test is classed as biochemical. Conditions: read-out: apparent KI values for JSM6427 (Figure 6 legend); SD, n = 3. Summed up:
as §2

Test [15] deals with T1, zfα5(SWAA)β1-1. The test is described as follows: Solid-phase inhibition of biotinylated 70K zebrafish fibronectin-1 fragment. The conditions noted are these: read-out: Apparent KI values (nM), JSM6427, 70K; SD, n = 3. The test is classed as biochemical. Summed up: as §2
The test system of test [16] is human α5 with Ile-210 (equivalent of Leu-206) mutated to alanine. The conditions noted are these: cited from earlier work.
The subject of test [17] is human α5 with Tyr-208 (equivalent of Tyr-204) mutated to alanine. Conditions: cited from earlier work.
Test [18] addresses human α5 / zebrafish β1-1-Fc recombinant soluble integrin (human | zebrafish, UniProt P08648;Q3YAA1). In words: ELISA.
Test [19] deals with zfα5(SWAA)β1-1 loop swap integrin (D3-A3 loop RGRK to SWAA) (zebrafish). The test is described as follows: ELISA. This is another data set of the same source.
Test [20] has as its target zfα5(huW1-4)β1-1 blade swap integrin (human | zebrafish) (UniProt P08648). In words: ELISA. This is another data set of the same source.
For test [21], the target named is triple loop swap zfα5β1-1 integrin (KEDTPH to EKEPL, RGRK to SWAA and RKEIRF to ASSIY) (zebrafish). In words: ELISA. The source holds these as a separate data set.

Where two headings read alike, the source gives them in different places. Bridge positions count the residues as written; N and C are the ends. Ends that are not written are not given here.

On to “50 kDa cell binding domain of human fibronectin (3Fn6-10) (domain or fragment)”, for which, in test [1], the Kd is 1.3 nM.
Turning to “70 kDa cell binding fragment of zebrafish fibronectin-1 (3Fn6-10 including the EIIIB domain) (domain or fragment)”, the Kd stood at 42 nM in test [2]; 1.7 nM in [3]; 79 nM in test [4]; 106 nM in [6]; 14 nM in test [1]; 5.8 nM in test [7]. The Kd came out at 4.6 nM in [8] and 8.3 nM in [9]. Further, in test [5], the fold higher affinity than for zfα5β1-2 is 3 fold.
`O=C(O)CN(CCN(CC(=O)O)CC(=O)O)CC(=O)O` [EDTA]: in test [10], the “inhibition of 70K binding to zebrafish α5 integrins” value is reported as “could be inhibited”. Moreover, the “inhibition of 50K binding to human α5 integrins” value in [11] was “fully inhibited”.
Consider “CRGDGFC (disulfide 1-7 (inferred)) [CRGDGFC]”, for which, in the test with α5β1, the “affinity for α5β1” value was “high affinity”.
As to “CRGDGWC (disulfide 1-7 (inferred)) [CRGDGWC]”, in the test with α5β1, the “affinity for α5β1” value is “high affinity”.
As for “GACRRETADACGA (disulfide 3-11 (inferred))”, the “inhibition of 50K binding to huα5β1-1” value in the test with huα5β1-1 [12] is “ineffective”.
For the molecule “GCRGDSPCG (disulfide 2-8 (inferred)) [cyclic RGD peptide]”, in test [10], the “inhibition of 70K binding to zebrafish α5 integrins” value is listed as “could be inhibited”. In addition, in test [11], the “inhibition of 50K binding to human α5 integrins” value is given as “fully inhibited”.
For the molecule JSM6427, the Ki on Triple swap came out at 1.21 ± 0.04 nM; on zfα5(SGAA)β1-1, 25 nM; on huα5β1-1 [13], 0.65 ± 0.15 nM; on zfα5(SWAA)β1-1 [14], 4.2 nM; at zfα5(SWAA)β1-1 [15] it was 7.2 ± 2.4 nM.
As for RGDGW, the “specificity/selectivity for human α5β1” value in the test with α5β1 (Trp-157 in the D3-A3 loop involved) was “human α5β1-specific and α5β1-selective”.
With fibronectin, the “reduction of affinity of fibronectin binding, human α5 Ile mutated to alanine” value in [16] was 200 fold. The “reduction of affinity of fibronectin binding, human α5 Tyr mutated to alanine” value in [17] is recorded as 5 fold.
Take GACRRETAWACGA (disulfide 3-11 (inferred)) [cyclic peptide GACRRETAWACGA]: the Ki in [18] was determined as 47 nM.
In the case of GACRRETAWACGA (disulfide 3-11 (inferred)) [cyclic peptide …], the figures for the Ki in [19], in test [20] and in test [21] were 126 nM, 31 nM and 76 nM, respectively.
